# Compound activity deposited in PubChem by several laboratories.
# C8 TRAIL sens = sensitizes caspase-8 expressing cells to TRAIL | NB7+C8 cells + TRAIL, ATPlite viability luminescence | inhibition (viability loss, TRAIL sensitization), % at 10 µM | 360,000 compounds, 1% hits;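 active = compounds causing at least 50% loss of cell viability in the single-dose screen, relative to plate controls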
# PPC-1+TRAIL kill = compounds killing PPC-1 cancer cells with TRAIL present (potentiator screen, no TRAIL-free arm) | PPC-1 cells + TRAIL, ATPLite viability luminescence | cell killing (% activity), % at 4 µM or 5 µM | 220,000 compounds, 0.41% hits;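 active = cell killing above 50% in the first pass at 4 µM, then a duplicate retest at 5 µM averaging 50% or more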;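 note: plate controls were cells with TRAIL plus DMSO for no effect and medium-only wells lacking cells for full effect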
# FLuc stim CS = firefly luciferase counter-screen for stimulation assays; AID 1027; 200,000 tested, under 10 active; activation factor at 10 µM; ATPlite luciferase biochemical, luminescence, 10 min; 0 = ATP-free wells, 1 = DMSO control; P08659;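 active = luciferase activation factor, scaled between plate controls, of at least 2 with compound at 10 µM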
#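 System: cell-free luciferase reagent; medium: PBS as buffer for the ATP substrate; doses: test compounds dosed from 2 mM stocks in 100% DMSO; incubation: 10 min, room temperature; measured by: luminescence from luciferase reaction; read-out: luciferase activation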
# PKD1 kinase inh = inhibitors of human PKD1 kinase | PKD1 kinase fluorescence polarization assay | inhibition, % (concentration not given with the values) | Q15139 | AID 797 | 200,000 compounds, 0.056% hits; in the data active = inhibition above about 50%
# FLuc inhib CS = inhibits firefly luciferase, flagging false hits in luciferase inhibition screens. 200,000 compounds, 1.5% hits. P08659. ATPLite firefly luciferase biochemical luminescence, 10 min. inhibition, % at 10 µM. AID 1006;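 active = inhibition above about 50% when tested at 10 µM, limit read from the data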
# Wee1 stabilizer = blocks degradation of human Wee1 kinase; P30291; HeLa Luc-Wee1K328M stability, luciferase luminescence; 100% = proteasome inhibitor MG132 effect; reporter increase, % at 5 µM; 220,000 compounds, 1.2% hits; AID 1321;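 active = activation above the mean of all tested compounds plus 3 SD, set per screening run, cut at about 8.8% in these data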;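 note: cells exposed to compound for 20 h before luminescence read; 0% = DMSO alone and 100% = MG132 at 30 µM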
# Starred values were filed as active, the others as inactive; / = no result given. Hits are enriched below; roughly 2.2% of the tested compounds scored in any of these assays.
SMILES,C8 TRAIL sens,PPC-1+TRAIL kill,FLuc stim CS,PKD1 kinase inh,FLuc inhib CS,Wee1 stabilizer
O=c1[nH]c2ccccc2c2nc3ccccn3c12,28.4,7.4,0.5,6.9,53.8*,1.3
Cc1ccc(/C=[N+](\[O-])c2ccc(N(C)C)cc2)c2nsnc12,15.4,24.8,0.3,-5.9,72.1*,-1.5
COc1ccc(-c2nn(-c3ccccc3)cc2/C=N/N=C(N)N)cc1OC,24.8,55.1*,1,10.5,-1.2,-1.4
CN=c1scc(-c2cccs2)n1/N=C/c1ccccc1O,93.6*,74.0*,0.1,-4.5,93.9*,-4.2
Cc1nn(-c2ccccc2)c(C)c1/C=N/n1cnnc1,0.2,-22.1,1,4.4,2.7,0.5
CCOC(=O)c1sc(NC(=O)c2cc(-c3ccccc3C)nc3ccccc23)c(C#N)c1C,61.1*,22.0,1,-1.6,-2.2,-0.8
COc1ccc(NC(=O)c2cc3ccc(O)cc3o/c2=N\O)cc1,73.5*,/,/,/,/,/
NC(Cc1ccc(Cl)cc1)c1csc(NC(=O)NCC2CCCCC2)n1 (configuration not stated),86.0*,/,/,/,/,/
O=c1cc(NCCc2ccccc2)c2ccccc2o1,-3.2,1.1,1,1.3,-1.6,9.0*
CCOc1ccc(NC(=O)CN(C)C(=O)c2cc([N+](=O)[O-])ccc2N2CCOCC2)cc1OCC,3.3,/,/,/,/,/
Oc1ccc(N=Nc2n[nH]c(-c3ccccc3)n2)cc1,33.4,13.6,0.4,-4.7,58.6*,-0.6
OC(c1cccc(CN2CCCCC2)c1)c1ncc(-c2cccc(C(F)(F)F)c2)[nH]1 (configuration not stated),-3.7,/,/,/,/,/
Cc1ccccc1-c1nnc(SCC(=O)N(C)C2CCS(=O)(=O)C2)n1C (configuration not stated),8.3,/,/,/,/,/
Cc1cccc(/C=C/C(=O)c2ccc(N3CCOCC3)cc2)c1,/,-7.1,0.8,1.1,22.4,-0.8
CC(C)(C)c1ccc(C2CC2C(=O)N/N=C\c2ccc[nH]2)cc1 (configuration not stated),64.9*,9.0,0.8,-4.3,16.0,-1.2
Cc1cc(O)cc2c1C1CCC3(C)C(=O)CCC3C1C=C2 (configuration not stated),13.2,/,/,/,/,/
O=C(Nc1ccc(Cl)cc1)N1CCC(c2ccccc2)C1 (configuration not stated),33.2,27.4,0.4,-0.3,63.6*,8.5
Cn1c(/C(C#N)=C(\O)c2cccc(F)c2)nc2ccccc21,-8.2,/,/,/,/,/
O=c1[nH]cc(O)c(=O)[nH]1,-5.3,9.8,/,/,/,1.1
O=C(Nc1c2c(nn1-c1cccc(Cl)c1)CS(=O)(=O)C2)c1ccc2c(c1)OCO2,-11.8,/,/,/,/,/
COc1ccc(C(=O)N[C@H](C(=O)Nc2nc3ccccc3[nH]2)C(C)C)cc1,28.0,14.5,0.5,-7.1,53.4*,9.0*
O=C(NC1CCCCC1)c1n[nH]c2c1CCCCC2,77.6*,/,/,/,/,/
O=C(N/N=C/c1ccc2c(c1)OCO2)c1ccc2c(c1)OCO2,39.6,/,/,/,/,/
O=c1oc2ccccc2cc1N1CCOCC1,-0.4,14.3,0.9,6.7,7.0,9.3*
Cc1ccc(C)c(OC(C)C(=O)Nc2nccs2)c1 (configuration not stated),13.1,/,/,/,/,/
SMILES,C8 TRAIL sens,PPC-1+TRAIL kill,FLuc stim CS,PKD1 kinase inh,FLuc inhib CS,Wee1 stabilizer
O=C(Nc1ccc(OC(F)(F)F)cc1)C1=NCCN1,32.7,17.6,0.4,-8.8,63.2*,-0.5
O=C(O)CCNc1ccc(NCCC(=O)O)c2c1C(=O)c1ccccc1C2=O,0.6,/,/,/,/,/
O=C(NNC(=S)NC(=O)c1ccco1)c1ccc(F)cc1,5.4,23.5,/,/,/,10.5*
CN(C)c1cccc(C(=O)N/N=C/c2ccsc2)c1,57.6*,31.2,0.1,-7.8,90.0*,1.5
Nc1nc(Nc2ccccc2F)nc(N2CCOCC2)c1[N+](=O)[O-],-12.2,0.7,/,/,/,8.9*
Clc1ccc(/C=N/c2c(-c3ccco3)nc3ccccn23)cc1,0.2,9.6,0.8,8.7,23.3,-2.5
COc1ccc(CCNC(=O)Cn2c([N+](=O)[O-])cnc2C)cc1OC,4.3,20.4,1,-4.4,-3.0,10.8*
Cc1cc(N/N=C/c2ccc(O)cc2O)nc(-n2nc(C)cc2C)n1,35.6,55.0*,0.9,-9.7,5.3,-2.0
Cc1nc2cc(NC(=O)N3c4ccccc4CC3C)ccc2o1 (configuration not stated),2.1,34.2,0.4,-4.2,61.5*,2.4
CC(C)C(=O)N1CCN(c2ccc(NC(=O)c3ccc([N+](=O)[O-])o3)cc2)CC1,45.2,29.8,1,-5.3,1.4,1.1
Cc1cc2nc(-c3ccc(SCC(=O)Nc4nccs4)nc3)[nH]c2cc1C,59.2*,25.4,0.7,-0.1,33.4,3.8
COc1ccc(S(=O)(=O)NCc2cccnc2)cc1C,-8.8,/,/,/,/,/
COc1cc2ccc(-c3ccc4ccccc4n3)cc2cc1OC,-0.3,/,/,/,/,/
COc1ccccc1Nc1nnc(SCC(=O)NC2CCCC2)s1,-9.6,/,/,/,/,/
c1ccc(C2=NNC(=NC3CC3)SC2)cc1,17.3,32.7,0.4,-7.4,62.1*,1.7
COc1ccccc1S(=O)(=O)N(C)C[C@H]1OCc2cnnn2CCCC(=O)N([C@@H](C)CO)C[C@@H]1C,-38.3,/,/,/,/,/
CCC(CC)c1nnc(NC(=O)c2cccc(S(=O)(=O)N3CCOCC3)c2)s1,13.8,/,/,/,/,/
COc1ccccc1OCCNC(=O)c1ccc2c(c1)OCCO2,51.7*,/,/,/,/,/
CCOC(=O)N1CCN(C(=O)c2ccc(N(Cc3ccc(C)cc3)S(C)(=O)=O)cc2)CC1,2.2,-0.8,1,3.9,-2.6,3.7
CC1=NN(c2nc(-c3ccc(C)cc3)cs2)C(=O)C1N=Nc1ccc(C(N)=O)cc1 (configuration not stated),45.3,5.5,1,7.0,1.2,9.9*
O=C(CN1C(=O)c2ccccc2S1(=O)=O)c1ccc(Cl)cc1Cl,67.3*,/,/,/,/,/
COc1ccc(/C=N/Nc2cc(C)nc(-n3nc(C)cc3C)n2)cc1,47.5,6.9,1,-3.3,-1.9,-2.0
Nc1ncnc(N)c1N=Nc1ccccc1,65.9*,/,/,/,/,/
O=C(NCc1ccccc1)c1cccc(COc2ccc3c(c2)CCC3)c1,19.9,6.0,0.8,-5.2,21.2,-0.2
COc1ccc(Nc2cc(C(=O)NCc3ccco3)c3ccccc3n2)cc1,/,6.2,1,1.2,2.8,10.8*
CN1C2C=C3C(C#N)=C(N)C(C#N)(C#N)[C@H](c4c(F)cccc4F)[C@H]3C1CC2 (some centres not stated),-0.3,-26.4,1,9.7,-3.6,-2.5
